# Legend:
# [1] = Peak plasma concentration was measured in dogs; format: ADME, organism-based, Canis lupus familiaris; details: dog
# [2] = target: Human immunodeficiency virus type 1 protease (Human immunodeficiency virus 1, UniProt Q72874); assay: Inhibitory activity against HIV protease
# Method in brief: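 Ki for HIV protease, measured by cleavage of a fluorescent substrate with HPLC analysis, following the earlier method.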
# MT2 = assay: Antiviral potency evaluated by measuring accumulation of viral RNA transcripts 3 days after infection of MT-2 cells with HIV-1 RF; format: functional; details: Homo sapiens, MT2, 72 h
# [3] = target: Human immunodeficiency virus type 1 protease (Human immunodeficiency virus 1) (UniProt Q72874); assay: Antiviral activity against mutant virus HIV-1 mutant (84V/82F) strain; format: functional
# Method in brief: (§1)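 I84V single and I84V/V82F double mutant HIV-1, both from in vitro selection under a cyclic urea inhibitor. IC90 measured by yield reduction assay.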
# [4] = target: Human immunodeficiency virus type 1 protease (Human immunodeficiency virus 1) (UniProt Q72874); assay: Antiviral activity against ritonavir virus (HIV-1 mutated at 46I/63P/71V/82F/84V and resistant to ritonavir); format: functional
# Method in brief: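 Mutant HIV-1 viruses carrying protease substitutions seen in ritonavir- or indinavir-treated patient isolates; the ritonavir virus carries 46I/63P/71V/82F/84V. IC90 read from a viral p24 readout, following the earlier method.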
# [5] = target: Human immunodeficiency virus type 1 protease (Human immunodeficiency virus 1) (UniProt Q72874); assay: Antiviral activity against mutant virus HIV-1 mutant (84V) strain; format: functional; method in brief: as §1
# [6] = Oral bioavailability in dog (dose 10 mg/kg); format: ADME, organism-based, Canis lupus familiaris; details: in vivo
# Method in brief: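 Dogs, n = 3 per group, given 10 mg/kg in a propylene glycol/polyethylene glycol 400/water formulation, dosed orally and intravenously. F% = AUC po/AUC iv, with AUC from time zero to infinity of the plasma concentration-time curve, normalized for dose.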
# [7] = target: Human immunodeficiency virus type 1 protease (Human immunodeficiency virus 1) (UniProt Q72874); assay: Antiviral activity against indinavir virus (HIV-1 mutated at 10R/63P/71V/82T/84V and resistant to indinavir)
SMILES,Cmax [1] [nM],Ki [2] [nM],IC90 (MT2) [nM],IC90 mutant/IC90 WT [3],IC90 mutant/IC90 WT [4],IC90 mutant/IC90 WT [5],bioavailability [6] [%],IC90 mutant/IC90 WT [7]
O=C(Cn1cncn1)c1cccc(CN2C(=O)N(Cc3ccc4[nH]ncc4c3)[C@H](Cc3ccccc3)[C@H](O)[C@@H](O)[C@H]2Cc2ccccc2)c1,150,0.022,51,–,–,–,–,–
Cc1ccc(NC(=O)c2cccc(CN3C(=O)N(Cc4ccc5[nH]ncc5c4)[C@H](Cc4ccccc4)[C@H](O)[C@@H](O)[C@H]3Cc3ccccc3)c2)nc1,< 50,0.048,4,–,–,–,–,–
Nc1ccc(CN2C(=O)N(Cc3ccc4[nH]ncc4c3)[C@H](Cc3ccccc3)[C@H](O)[C@@H](O)[C@H]2Cc2ccccc2)cc1-n1cncn1,500,0.029,35,20,9,1,–,–
CNc1cc(CN2C(=O)N(Cc3ccc4[nH]ncc4c3)[C@H](Cc3ccccc3)[C@H](O)[C@@H](O)[C@H]2Cc2ccccc2)ccc1F,670,0.027,7,–,–,–,14,–
O=C(Nc1nccs1)c1cccc(CN2C(=O)N(Cc3ccc4[nH]ncc4c3)[C@H](Cc3ccccc3)[C@H](O)[C@@H](O)[C@H]2Cc2ccccc2)c1,–,0.016,8,22,9,2,–,7.3
Nc1ccc(CN2C(=O)N(Cc3ccc4[nH]ncc4c3)[C@H](Cc3ccccc3)[C@H](O)[C@@H](O)[C@H]2Cc2ccccc2)cc1,10600,0.03,11,240,170,31,100,–
Nc1ccc(CN2C(=O)N(Cc3ccc4[nH]ncc4c3)[C@H](Cc3ccccc3)[C@H](O)[C@@H](O)[C@H]2Cc2ccccc2)cc1-c1cc[nH]n1,–,0.025,22,20,2.1,2.2,–,–
CC(=O)c1cccc(CN2C(=O)N(Cc3ccc4[nH]ncc4c3)[C@H](Cc3ccccc3)[C@H](O)[C@@H](O)[C@H]2Cc2ccccc2)c1,1300,0.036,15,–,–,–,25,–
O=C(Nc1ncc[nH]1)c1cccc(CN2C(=O)N(Cc3cccc(C(=O)Nc4ncc[nH]4)c3)[C@H](Cc3ccccc3)[C@H](O)[C@@H](O)[C@H]2Cc2ccccc2)c1,–,–,60,0.7,0.2,0.7,–,0.4
O=C1N(Cc2ccc(CO)cc2)[C@H](Cc2ccccc2)[C@H](O)[C@@H](O)[C@@H](Cc2ccccc2)N1Cc1ccc(CO)cc1 [DMP-323],–,–,57,97,93,28,–,18
Nc1cccc(CN2C(=O)N(Cc3ccc4[nH]ncc4c3)[C@H](Cc3ccccc3)[C@H](O)[C@@H](O)[C@H]2Cc2ccccc2)c1,7200,0.03,11,200,75,6.8,93,20
Nc1cccc(CN2C(=O)N(Cc3cccc(N)c3)[C@H](Cc3ccccc3)[C@H](O)[C@@H](O)[C@H]2Cc2ccccc2)c1 [MOZENAVIR],–,–,130,100,49,10,–,27
CNc1cccc(CN2C(=O)N(Cc3ccc4[nH]ncc4c3)[C@H](Cc3ccccc3)[C@H](O)[C@@H](O)[C@H]2Cc2ccccc2)c1,8000,0.039,8,–,–,–,92,–
O=C1N(Cc2cccc(NCc3nc4ccccc4s3)c2)[C@H](Cc2ccccc2)[C@H](O)[C@@H](O)[C@@H](Cc2ccccc2)N1Cc1ccc2[nH]ncc2c1,–,0.059,5,20,25,3.3,–,–
O=C(Cc1ccccn1)c1cccc(CN2C(=O)N(Cc3ccc4[nH]ncc4c3)[C@H](Cc3ccccc3)[C@H](O)[C@@H](O)[C@H]2Cc2ccccc2)c1,700,0.073,15,5,10,1,–,–

# — ChEMBL document CHEMBL1131003, “Nonsymmetric P2/P2' cyclic urea HIV protease inhibitors. Structure-activity relationship, bioavailability, and resistance profile of monoindazole-substituted P2 analogues” (J Med Chem, 1998)
